# Screens from PubChem.
# Calb biofilm kill: kills Candida albicans biofilms; C. albicans biofilm + clotrimazole, Alamar Blue; inhibition, % at 6 µM; hit rate 0.14% among 85,000;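 active = inhibition above 20%; inactive = inhibition below 20%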;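 also: preformed 24 hr biofilms exposed to compound for 48 hr; 0% = biofilm without compound and 100% = blank killed by clotrimazole plus chlorhexidine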
# hDAT+cocaine: modulates human dopamine transporter uptake under cocaine | LLC-PK1 hDAT cells, [14C]-dopamine uptake with cocaine IC80; actives deviate in either direction | B-score at 10 µM | hit rate 1.3% among 110,000 | AID 449768;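 active = Z score or B-score, a plate-position-corrected score, falls beyond the plate's 99.7% confidence bounds, in either direction; inactive = both scores lie inside the 99.7% bounds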;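 also: scored against the spread of the other compound wells on the same plate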
# AP ELISA ortho: alternative pathway complement inhibition, orthogonal assay; hit rate 0.08% among 62,000; inhibition, % at 5 µM; Human serum alternative complement pathway, LPS-coated ELISA, C3 deposition; tested in compound mixtures;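 active = inhibition above 30% in each of the two pooled mixtures holding the compound, so the lower value exceeds 30%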;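 also: 0% = serum in Mg-EGTA without compound and 100% = EDTA serum blank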
#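 Assay system: human serum alternative complement pathway, C3 deposition on LPS-coated wells; Dosing: 5 µM per compound in ten-compound mixtures; Detection: Anti-C3 ELISA, OD 450 nm; Buffer or medium: Mg2+-EGTA GVB++ buffer containing human serum at 1:15 dilution; Timing: 1 h at 37 °C; Replication: two different pools per compound.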
# D1 allo mod: D1 dopamine receptor (human) allosteric modulation. hit rate 5.9% among 58,000. HEK293 D1, CRE-luciferase, dopamine EC30 potentiation; actives deviate in either direction. P21728. B-score at 10 µM;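 active = luminescence count or its row- and column-corrected plate score outside the 99.7% band of the plate's sample wells, on either side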
# Target sequence (P21728 whole entry, looked up): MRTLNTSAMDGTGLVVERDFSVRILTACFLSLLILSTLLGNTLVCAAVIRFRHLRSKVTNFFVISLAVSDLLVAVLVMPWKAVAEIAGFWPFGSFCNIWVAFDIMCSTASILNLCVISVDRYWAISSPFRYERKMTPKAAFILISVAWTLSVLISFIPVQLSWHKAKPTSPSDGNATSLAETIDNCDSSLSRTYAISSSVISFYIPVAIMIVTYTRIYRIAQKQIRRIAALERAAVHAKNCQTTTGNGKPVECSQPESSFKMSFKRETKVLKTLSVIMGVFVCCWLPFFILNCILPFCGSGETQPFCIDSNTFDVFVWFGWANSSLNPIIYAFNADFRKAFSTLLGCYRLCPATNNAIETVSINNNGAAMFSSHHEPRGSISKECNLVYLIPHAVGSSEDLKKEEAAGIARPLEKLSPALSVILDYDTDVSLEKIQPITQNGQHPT
# MMP13 inh: inhibitors of human MMP13; P45452; MMP-13 fTHP FRET cleavage, Mca fluorescence; inhibition, % at 4 µM; hit rate 0.07% among 65,000; AID 570;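 active = inhibition above the mean of compound-free control plate wells plus 3 SD, cut at about 14% in these data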;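 also: 0% = DMSO wells and 100% = wells with reference MMP-13 inhibitor after basal subtraction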
# D1 PAM confirm: confirmation of human D1 dopamine receptor allosteric modulators | HEK293 D1 CRE-luciferase, dopamine EC30 potentiation; stronger effect = higher value | hit rate 88% among 2,200 | luminescence at 10 µM | shares compounds with D1 allo mod;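 active = luminescence in either of two replicates above the same-plate mean plus 3 SD of the low-dose dopamine control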
# D1 ag no DA: activates D1 CRE-luciferase signal without dopamine present | shares compounds with D1 allo mod | hit rate 0.8% among 1,900 | HEK293 D1 CRE-luciferase, luminescence, no dopamine; stronger effect = higher value | luminescence at 10 µM | AID 646; in the data active = luminescence above about 3900
# Isoprot counter: isoproterenol response counter-screen activity for D1 modulators; shares compounds with D1 allo mod; HEK293 D1 CRE-luciferase, isoproterenol EC30 counter-screen; stronger effect = higher value; luminescence at 10 µM; hit rate 63% among 2,200;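 active = luminescence in either replicate above plate mean of wells with a partly effective reference agonist dose plus 3 SD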;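 also: isoproterenol raises cAMP through native beta-adrenoceptor Gs so signal bypasses D1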
# * marks the source's active call; other numbers are inactive results; i = inactive; . = no result shown. Shown is part of a subset that was picked to be rich in hits.
SMILES,Calb biofilm kill,hDAT+cocaine,AP ELISA ortho,D1 allo mod,MMP13 inh,D1 PAM confirm,D1 ag no DA,Isoprot counter
COc1ccc(N(CC(=O)NC2CCCC2)C(=O)Cn2nnc(-c3ccc(C)cc3)n2)cc1OC,0.4,0.255,13.0,.,3.6,.,.,.
CCCC(=O)N(CCN(C(=O)CCC)c1ccccc1)c1ccccc1,5.0,0.94,.,.,.,.,.,.
O=P(COc1ccccc1)(c1ccccc1)c1ccccc1,.,0.602,.,.,.,.,.,.
Cc1ccc(Nc2nc(N)nc(CSc3nnnn3-c3ccccc3)n2)cc1,6.8,-0.169,-15.9,7.08*,4.8,9096*,.,2572
COc1ccc(-c2nc(C#N)c(NC(C)c3ccccc3)o2)cc1OC (stereo unspecified),3.6,.,7.7,6.81*,-153.6,12956*,.,2672
COc1ccc(-c2cc(C(=O)N3CCOCC3)no2)cc1OC,.,0.0281,11.1,5.96*,-8.3,11468*,1656,3588*
CC1CCc2c(sc3ncnc(NCCN4CCOCC4)c23)C1 (stereo unspecified),.,-0.216,1.5,.,-3.6,.,.,.
Cc1cccc2cc(CN(Cc3ccccc3)C(=O)N3CCOCC3)c3nnnn3c12,3.2,.,.,.,.,.,.,.
CCC(=O)Nc1sc2c(c1C#N)CC(C)(C)NC2(C)C,9.3,0.00329,10.8,6.36*,2.7,7612,1848,2296
O=C(CCCc1nc2ccccc2s1)N1CCN(S(=O)(=O)c2cccs2)CC1,-1.1,-0.0735,13.6,4.23*,-0.2,8136*,1520,2184
CCCN1CCN(CCCNC(=O)c2cc3c(=O)n(C)c4ccccc4c3n2C)CC1,13.0,-0.31,3.2,-0.00638,-36.6,.,.,.
CC(C)CC(=O)Nc1sc2c(c1C#N)CC(C)(C)NC2(C)C,7.7,0.232,.,.,.,.,.,.
COCCn1c(CN2CCN(c3ccc(OC)cc3)CC2)nc2c1c(=O)n(C)c(=O)n2C,0.0,0.723,8.4,0.209,0.7,.,.,.
Cc1ccc2c(c1)C(c1ccncc1)=NNC(c1ccc(C(C)C)cc1)=N2,.,-0.914,.,.,.,.,.,.
COC(=O)CSc1nc(-c2ccccc2)cc(-c2ccco2)c1C#N,6.2,-0.875,2.2,-2.32,-18.1,.,.,.
N#Cc1nc(-c2ccccc2Cl)oc1NCC1CCCO1 (stereo unspecified),7.1,0.513,6.5,5.68*,-17.5,10656*,1604,3572*
CCCCn1c(NCCC)nc2c1c(=O)[nH]c(=O)n2C,12.2,0.0462,7.8,5.86*,1.8,9640*,1280,2956
COCCn1c(-c2ccco2)nc2nc3ccccc3nc21,.,.,7.2,9.16*,i,16228*,1728,3820*
COc1ccc(CNc2nc(NCc3ccc(OC)c(OC)c3)n(C(=O)c3cccs3)n2)cc1OC,.,-0.445,.,.,.,.,.,.
CCn1nc(NC(=O)c2cccnc2)c2cc3ccccc3nc21,11.0,1.36,3.2,6.64*,0.3,7008*,1544,2812*
Cc1c(CCCC(=O)O)sc(N)c1C(=O)c1cccc(C(F)(F)F)c1,.,0.668,.,.,.,.,.,.
COC(=O)C1=C[C@@H](C(=O)OC)[C@@H]2C3=C(C(=O)[C@@]2(C)NC(=O)c2ccccc2)[C@H](C)C(C(=O)OC)=C(C(=O)OC)[C@@H]3C1,.,0.866,.,.,.,.,.,.
CC(C)(C)c1csc(NC(=O)c2ccc3nccnc3c2)n1,8.2,2.16,.,.,.,.,.,.
COc1cc(NC2c3ncccc3C(=O)N2Cc2ccco2)cc(OC)c1 (stereo unspecified),.,0.0987,8.3,12.3*,2.0,14836*,1576,4156*
CCOCCCNC(=O)CN(Cc1ccc(Cl)cc1)S(C)(=O)=O,2.9,-0.085,15.2,0.433,-2.3,.,.,.
SMILES,Calb biofilm kill,hDAT+cocaine,AP ELISA ortho,D1 allo mod,MMP13 inh,D1 PAM confirm,D1 ag no DA,Isoprot counter
COc1ccc(N2CCN(S(=O)(=O)c3cccc4cccnc34)CC2)cc1,0.1,0.507,1.0,8.73*,0.7,19744*,1632,5252*
CCOC(=O)C1=C(C)NC(C)=C(C(=O)OCC)C1C(=O)OCC(=O)c1ccc2c(c1)OCCO2,6.4,1.38,6.9,10.3*,-1.0,7616*,1608,3568*
COc1ccc(CCNC(=O)COC(=O)c2ccco2)cc1OC,8.5,-0.747,-21.0,0.985,0.6,.,.,.
COc1cccc(OC)c1OCC(O)CN1CCN(c2ccccc2)CC1 (stereo unspecified),.,-0.61,9.8,-2.85,0.5,.,.,.
Cc1ccc(S(=O)(=O)N2CCOCC2)cc1C(=O)Nc1ccccn1,-2.0,0.215,5.7,-0.0919,1.8,.,.,.
CN(C(=S)NC(=O)CCCOc1ccc(Cl)cc1Cl)c1ccccc1,.,1.07,.,.,.,.,.,.
Cc1ccc(-n2ncc(C#N)c2/N=C/N2CCOCC2)cc1,2.5,0.844,3.2,13.6*,7.4,14372*,1604,4340*
CCOC(=O)/C=C/c1ccc2c(c1)S(=O)(=O)N(c1cccc(OC)c1)[C@H]2CC(=O)OCC,.,0.34,.,.,.,.,.,.
CSc1nnc(-c2ccco2)c(-c2ccco2)n1,-2.9,-2.26,6.1,4.15*,-6.8,10584*,.,3436*
CCCCNC(=O)c1onc(CSc2ccc(C(C)C)cc2)c1C(=O)O,.,-0.248,.,.,.,.,.,.
COc1ccc(NC(=O)c2nc[nH]c2C(=O)Nc2ccccc2C)cc1,9.9,-1.04,10.4,7.54*,0.2,14740*,1512,3268*
CC1CC(=O)C2=C(C1)Nc1ccccc1N(C(=O)COc1ccccc1)C2c1ccco1 (stereo unspecified),-3.3,2.58,12.5,14.3*,-7.0,7072,1484,2428
Cc1cc(CNC(=O)C(C)Cc2ccccc2)nn1C (stereo unspecified),.,0.335,.,.,.,.,.,.
CCOc1ccc(-c2nc(CSc3nncs3)cs2)cc1OC,4.5,-0.426,11.9,22.9*,-5.0,21360*,.,8636*
O=C(NC(=S)Nc1ccc(Oc2ccccc2)cc1)c1ccc(Cl)cc1,.,2.58*,.,.,.,.,.,.
CC(C)c1cc(-c2cc(C(=O)NCc3ccccc3)on2)nc(NCC2CC2)n1,.,1.41,.,.,.,.,.,.
CCOC(=O)c1[nH]c2ccc(Cl)cc2c1NC(=O)c1nonc1C,8.8,0.0418,.,.,.,.,.,.
COc1ccccc1Nc1ncccc1C(=O)NCc1ccccc1,5.1,0.0677,.,.,.,.,.,.
CCCS(=O)(=O)c1c(S(=O)(=O)CCC)c2cc(CC)ccn2c1C(=O)OC,6.7,0.868,15.1,6.49*,-3.0,13540*,1436,4544*
N#Cc1cc([N+](=O)[O-])cnc1NCC(O)CO (stereo unspecified),.,-0.0624,.,.,.,.,.,.
COc1cccc(-c2nn(-c3ccccc3)cc2C(=O)NCC(=O)O)c1,3.6,-0.0308,2.1,-0.0643,-1.2,.,.,.
COc1ccc(C2NC(=O)CS2)cc1OC (stereo unspecified),10.2,-0.0251,5.7,5.76*,2.5,13168*,.,3256*
CCNc1nc(C)nc2c1oc1ccccc12,3.5,1.46,13.5,9.33*,-3.1,16376*,.,3480*
